# Source: PubChem
# Shown is part of a subset that was picked to be rich in hits.
# MPTP block = permeability transition pore inhibition; isolated mouse mitochondria, Ca2+ swelling absorbance, 30 min; inhibition, % at 10 µM; hit rate 1.4% among 360,000; AID 602449;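 active = inhibition of 50% or more, scaled per plate between neutral and stimulator controls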;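 also: 0% = DMSO wells given calcium and 100% = 1 mM EGTA wells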
# DTT redox prof = compounds producing H2O2 with reducing agent – biochemical, NIH compound library profiling, artefact control for MLSCN library redox annotation, primary screen; DTT-dependent redox cycling H2O2, phenol red/HRP absorbance; 100% = 100 µM peroxide control, 0% = buffer; activation, % at 10 µM; hit rate 0.03% among 200,000; AID 878;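 active = activation of at least 50% relative to the plate's high and low controls in the primary single-dose screen; inactive = activation below 50%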;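 also: compound incubated with DTT at 0.8 mM final as the reducing agent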
# T cruzi inh = T. cruzi replication inhibition. T. cruzi beta-gal in NIH3T3, luminescence, 90 h. inhibition, % (no concentration beside the values). hit rate 1.4% among 300,000. AID 1885;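 active = mean inhibition across valid replicates above about 55%, limit read from the data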;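 also: signal also drops with host cell toxicity which is not excluded here; 0% = plate median of DMSO wells and 100% = zero luminescence signal; higher percent means less beta-gal luminescence so fewer parasites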
#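 Material: NIH/3T3 host cells with β-galactosidase reporter T. cruzi; Input: 5,000 host fibroblasts per well; Medium: DMEM, 2% fetal bovine serum; Compound: 50 nL DMSO compound solution per well; Schedule: 3 h host attachment, then at least 90 h co-culture; Detection: luminescent β-galactosidase signal after 60 min lysis.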
# Lipid droplet = modulators of hepatic lipid droplet formation | AML12 mouse hepatocytes, oleate lipid droplets, BODIPY imaging | inhibition, % at 6.5 µM | hit rate 0.4% among 240,000 | AID 1656;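 active = lipid droplet intensity inhibited by at least 50%, with more than 500 cells counted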
#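 System: AML12 hepatocytes (mouse). Probe or stimulus: oleic acid at 100 µM to induce lipid droplet formation. Times: overnight treatment with compound plus oleate. Detection: Image-based BODIPY and DAPI two-channel analysis. Evaluation: percent inhibition of filter-corrected integrated lipid droplet intensity per well.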
# L major viab = Leishmania major promastigote growth inhibition; Leishmania major promastigotes, resazurin fluorescence viability; inhibition, % at 10 µM; hit rate 9% among 200,000; in the data active = inhibition above about 50%;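 also: promastigotes grown with compound for 44 hours at 28 °C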
# Starred values were filed as active, the others as inactive; ? = inconclusive; · = no result given.
SMILES,MPTP block,DTT redox prof,T cruzi inh,Lipid droplet,L major viab
COc1ccc(CCNC(=O)c2ccc(CNS(=O)(=O)c3ccccc3)cc2)cc1OC,-1,0,15,3,70*
N#CCC(=O)Nc1ccc(C(=O)OCC(=O)NC(=O)Nc2ccc3c(c2)OCCO3)cc1,0,·,·,·,·
Cc1nc(-c2ccc([N+](=O)[O-])cc2)sc1C(=O)O,-2,1,-7,-2,-4
Cn1c(=O)c2c(nc(NCCCN3CCOCC3)n2Cc2cccc(Cl)c2)n(C)c1=O,1,0,-4,·,98*
O=C(CSc1nc2ccccc2c(=O)n1-c1ccccc1)c1c[nH]c2ccccc12,29,0,-2,4,51*
CCOC(=O)c1ccc2ncc(C(=O)OCC)c(Nc3ccc(N4CCOCC4)cc3)c2c1,2,0,21,18,74*
Cc1cc([N+](=O)[O-])nn1CCCC(=O)Nc1cc(Cl)ccc1Cl,4,-1,-13,-11,13
Cc1oc2c(c1C(=O)N1CCC(C)CC1)C(=O)c1ccccc1C2=O,·,0,37,-27,100*
Cc1ccc(C(C)(C)C)c(OCCOCCN2CCCC2)c1,22,0,16,-2,96*
CC(C)(C)CC(=O)Nc1nn[nH]n1,-2,0,-11,14,0
CC(C)[C@H](NC(=O)CCCn1nnc2ccccc2c1=O)C(=O)O,0,·,-16,34,·
Cc1ccc(C)c(N2CCN(C(=O)CCC(=O)N3CCOc4ccc(Cl)cc43)CC2)c1,0,·,55*,-19,·
COc1ccc(NC(=O)CSc2nnnn2C)cc1,-1,0,-5,-1,-6
COc1ccc(-c2csc(-c3[nH]cnc3N)n2)cc1,1,0,-1,34,96*
COc1ccc(-c2c(C#N)c(SCC(=O)Nc3ccccc3)nc3c2CCCC3)cc1,2,1,41,·,92*
CCCc1nc2ccc(C)cn2c1Cc1ccc(C)cc1,-1,·,·,·,·
O=C(/C(=C/O)N=Nc1ccc(Cl)cc1)c1ccncc1,-5,0,9,·,100*
COc1ccc(-n2c(C)cc(C(=O)CCl)c2C)cc1,-4,0,43,-1,101*
O=C(CC1OC(=O)c2ccccc21)Nc1cc(Cl)ccc1N1CCCC1 (centres undefined),2,·,0,·,·
c1ccc(-c2ccccc2OCCCCN2CCCCCC2)cc1,11,-1,43,3,99*
CC(C)(C)c1ccc(C(=O)N2CCN(CCNC(=O)C(=O)NCc3ccc(Cl)cc3)CC2)cc1,-1,·,66*,17,·
COc1cc(/C=N/Nc2nc(N3CCCCC3)nc(N3CCCCC3)n2)ccc1OC(=O)c1ccco1,·,0,5,11,60*
COc1ccccc1/C=C/CN1CCCC(CCC(=O)NCc2ccccc2F)C1 (centres undefined),1,-1,76*,2,37
NC(Cc1ccc(Cl)cc1)c1csc(NC(=O)Nc2ccccc2)n1 (centres undefined),7,·,·,·,·
CN(C)CC1CCCCC1OC(=O)c1ccc(Br)cc1 (centres undefined),12,0,27,-18,74*
SMILES,MPTP block,DTT redox prof,T cruzi inh,Lipid droplet,L major viab
CCN(CC)S(=O)(=O)c1ccc(-c2nnc(SCc3nnc(-c4ccccc4)o3)o2)cc1,2,-2,-22,·,6
O=C(Nc1ccc(F)cc1)NC1(C(=O)NCc2ccco2)CCCCC1,4,1,-18,·,82*
COc1ccc(CNc2ccc(C(=O)O)cc2)cc1,-2,3,-6,·,-6
Cc1ccc(-c2nc3c(Cl)cc(C(F)(F)F)cn3c2Cc2cccc(F)c2)cc1,4,·,·,·,·
COc1ccc(OC)c(S(=O)(=O)NC(N)=NCCc2ccccc2OC)c1,·,-1,-14,4,-2
Cc1oc(-c2cccs2)nc1CN1CCN(C2CCCC2)C(CCO)C1 (centres undefined),0,-1,1,-10,20
COc1ccc(/C=C/c2c([N+](=O)[O-])c(=O)n(C)c(=O)n2C)cc1O,5,1,-18,5,90*
CC(=O)Nc1ccc(S(=O)(=O)NCCC(=O)Nc2ccc(C)c(Cl)c2)cc1,0,0,-8,-18,3
Oc1cccc2ccc(/C=C/c3ccccc3Br)nc12,-1,·,44,-4,·
Cc1ccc(NC(=O)NNC(=O)CN2C(=O)COc3ccccc32)cc1,0,·,0,2,·
Cc1ccc(C2CCN(C(=S)NC(C)C)C2)cc1 (centres undefined),3,1,-11,6,-1
Cc1cccn2c(=O)c3cc(C(=O)NCCN4CCOCC4)c(=N)n(CCCN4CCOCC4)c3nc12,0,·,-5,-2,·
COc1cccc(OCC(=O)Nc2ccccc2C(=O)Nc2ccc(C(=O)O)cc2)c1,0,·,5,8,·
COc1ccc(C)cc1Nc1n[n+](-c2ccccc2)c(-c2c(Cl)cccc2Cl)s1,·,·,44,·,·
COc1cc(C(=O)OCC(=O)Nc2ccc(C)cc2)cc(OC)c1OC,1,·,-1,·,·
CCn1c(=NC(=O)C2COc3ccccc3O2)sc2c(OC)ccc(OC)c21 (centres undefined),3,·,26,-22,·
CCCCN(C)CC(O)Cn1cc(/C=C/C(=O)c2ccc(C)cc2)c2ccccc21 (centres undefined),1,·,?,-6,·
C/C(=N\NC(=O)c1cc(-c2cccs2)nc2ccccc12)c1ccccn1,0,-2,36,-52,100*
O=C(Nc1ccc(S(=O)(=O)N2CCOCC2)cc1)c1cc(S(=O)(=O)N2CCOCC2)ccc1Cl,0,·,-9,5,·
CCOC(=O)C1(Cc2ccccc2)CCCN(C2CCN(C(C)=O)CC2)C1 (centres undefined),2,-1,5,-3,79*
O=C1/C(=C\c2ccc(O)c(O)c2)N=C2CCCCCN12,1,·,-10,-10,·
O=C(N=Nc1c(O)[nH]c2ccccc12)Nc1ccccc1,-2,·,·,·,·
CCCNC(=O)C1(C)CCCN(C(=O)c2ccc(OC(F)F)cc2)C1 (centres undefined),1,·,·,·,·
COc1ccc(NS(=O)(=O)c2ccc(Br)cc2)cn1,-2,·,-3,-7,·
O=C(CC(c1ccccc1)c1cc(Br)ccc1O)NCc1ccco1 (centres undefined),1,1,2,-26,99*
NC(N)=N/N=C/c1ccc(OS(=O)(=O)c2ccccc2)cc1,4,0,57*,-1,88*
Cc1ccc(S(=O)(=O)[N-]c2nc3ccccc3nc2-n2cc[n+](Cc3ccccc3)c2)cc1,6,·,0,-13,·
